{"data": "Measured values gathered from unrelated publications", "note": "Each line is one published result; the experiments were not run side by side."}
{"Compound": "O=C(NCc1cn(Cc2ccc(Cl)cc2)nn1)Nc1ccc(Cl)cc1", "target or system": "L02", "assay": "cell growth or viability, CCK-8", "setting": "50 µM, 72 h", "quantity": "viability", "value": "127%"}
{"Compound": "COc1ccc(NC(=O)NCc2cn(Cc3ccc(Br)cc3)nn2)cc1", "target or system": "L02", "assay": "cell growth or viability, CCK-8", "setting": "50 µM, 72 h", "quantity": "viability", "value": "119%"}
{"Compound": "COc1ccc2c(c1)CN(C(=O)CCN1CCC(Cc3ccccc3)CC1)CC[S@@+]2[O-]", "test system": "male human, plasma", "setting": "intravenous, 0.4 mg/kg, healthy volunteers", "quantity": "Cmax", "value": "1080 ng/mL"}
{"Compound": "O=C(COc1ccc(Cl)cc1)NC12CC(c3nnc([C@H]4C[C@@H](OC(F)(F)F)C4)o3)(C1)C2", "test system": "human, plasma", "setting": "oral, 100 mg, single dose, fasted, healthy volunteers", "quantity": "Cmax", "value": "1180 nM"}
{"Compound": "COc1ccc(-c2c(Nc3ccccn3)[nH]c3c(C4=CCCCC4)c(-c4ccccc4)nn3c2=O)cc1", "test system": "human, plasma", "setting": "oral, 200 mg twice daily, multiple doses, patients", "quantity": "Cmax", "value": "13600 ng/mL"}
{"Compound": "O=C(NCc1cn(Cc2cccc(Cl)c2)nn1)Nc1ccc(Cl)cc1", "target or system": "L02", "assay": "cell growth or viability, CCK-8", "setting": "50 µM, 72 h", "quantity": "viability", "value": "100%"}
{"Compound": "COc1ccc(NC(=O)Nc2cccc(-c3cn(Cc4cccc(Cl)c4)nn3)c2)cc1", "target or system": "L02", "assay": "cell growth or viability, CCK-8", "setting": "50 µM, 72 h", "quantity": "viability", "value": "123%"}
{"Compound": "CNC(C)(C)COCC(=O)N1CCC[C@H](C(=O)NCc2nc(-c3ccc(C(F)(F)F)cc3)cs2)C1", "test system": "Caco-2", "quantity": "efflux ratio", "value": 180}
{"Compound": "COc1ccc(NC(=O)Nc2ccc(-c3cn(Cc4ccc(Br)cc4)nn3)cc2)cc1", "target or system": "L02", "assay": "cell growth or viability, CCK-8", "setting": "50 µM, 72 h", "quantity": "viability", "value": "91.1%"}
{"Compound": "O=C(Nc1ccc(Cl)cc1)Nc1ccc(-c2cn(Cc3cccc(Cl)c3)nn2)cc1", "target or system": "L02", "assay": "cell growth or viability, CCK-8", "setting": "50 µM, 72 h", "quantity": "viability", "value": "92.6%"}
{"Compound": "COc1ccc(NC(=O)NCc2cn(Cc3ccc(Cl)cc3)nn2)cc1", "target or system": "L02", "assay": "cell growth or viability, CCK-8", "setting": "50 µM, 72 h", "quantity": "viability", "value": "121%"}
{"Compound": "CC(C)n1c(C2CCNCC2)nc2c([N+](=O)[O-])c(Br)c(Br)cc21", "test system": "human, plasma", "setting": "oral, 150 mg, patients", "quantity": "Cmax", "value": "249 ng/mL"}
